In ChEMBL document CHEMBL4428090, “Modeling, Synthesis, and Biological Evaluation of Potential Retinoid X Receptor (RXR)-Selective Agonists: Analogues of 4-[1-(3,5,5,8,8-Pentamethyl-5,6,7,8-tetrahydro-2-naphthyl)ethynyl]benzoic Acid (Bexarotene) and 6-(Ethyl(5,5,8,8-tetrahydronaphthalen-2-yl)amino)nicotinic Acid (NEt-TMN)” (J Med Chem, 2016):

What was measured:
[1] = target: T1, Retinoic acid receptor RXR-alpha/oxysterols receptor LXR-alpha (Homo sapiens, UniProt P19793+Q13133); experiment: Agonist activity at human RXRalpha/LXRalpha expressed in human HCT116 cells assessed as reduction in SREBP-mediated transcription activity at 100 nM incubated for 24 hrs by luciferase reporter gene assay in presence of 100 nM LXR agonist TO901317 relative to bexarotene; type: cell-based; design: scale not given: the % may be the effect or the level left; conditions: 0.1 µM
T1 sequence (P19793 whole entry): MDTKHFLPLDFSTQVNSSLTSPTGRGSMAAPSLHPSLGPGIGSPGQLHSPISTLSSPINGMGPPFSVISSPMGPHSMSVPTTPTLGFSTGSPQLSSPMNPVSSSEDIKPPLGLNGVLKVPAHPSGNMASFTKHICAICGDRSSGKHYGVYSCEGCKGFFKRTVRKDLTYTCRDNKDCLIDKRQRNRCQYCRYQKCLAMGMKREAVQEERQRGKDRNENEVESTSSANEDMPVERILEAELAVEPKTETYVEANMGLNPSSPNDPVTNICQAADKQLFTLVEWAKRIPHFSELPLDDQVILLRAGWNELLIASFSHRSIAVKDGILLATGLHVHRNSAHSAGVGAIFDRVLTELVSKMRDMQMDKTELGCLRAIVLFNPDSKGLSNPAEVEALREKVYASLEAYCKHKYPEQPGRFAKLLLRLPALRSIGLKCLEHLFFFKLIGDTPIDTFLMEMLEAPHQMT
T1 sequence (Q13133 whole entry): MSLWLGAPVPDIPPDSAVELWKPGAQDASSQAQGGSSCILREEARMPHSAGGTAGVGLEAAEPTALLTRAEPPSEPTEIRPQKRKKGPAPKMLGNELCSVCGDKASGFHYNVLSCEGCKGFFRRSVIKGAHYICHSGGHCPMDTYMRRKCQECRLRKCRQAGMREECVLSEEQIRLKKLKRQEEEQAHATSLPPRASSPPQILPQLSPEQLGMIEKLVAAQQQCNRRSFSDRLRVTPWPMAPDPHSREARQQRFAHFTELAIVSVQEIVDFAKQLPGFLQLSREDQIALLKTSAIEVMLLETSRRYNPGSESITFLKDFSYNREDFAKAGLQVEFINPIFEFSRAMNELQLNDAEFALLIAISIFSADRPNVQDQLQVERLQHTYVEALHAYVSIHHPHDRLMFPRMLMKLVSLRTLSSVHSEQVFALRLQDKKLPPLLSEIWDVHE
Procedure, shortened: (§1)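 HCT116 cells co-transfected for 24 h with 100 ng pBP1c(6500)-Luc (about 6500 bp murine SREBP-1c promoter), 10 ng human LXRα and 20 ng renilla. Treated 24 h with compound at 100 nM, alone or with 100 nM TO901317. Luciferase output. Three independent assays in triplicate; bexarotene = 100%.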

[2] = Lipid risk index, ratio of agonist activity at human RXRalpha/LXRalpha expressed in human HCT116 cells assessed as reduction in SREBP-mediated transcription activity to agonist activity at human RXRalpha expressed in human HCT116 cells assessed as increase in RXRE-mediated transcription
Procedure, shortened: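 Lipid risk index: SREBP-promoter luciferase activity (HCT116, LXRα-transfected, 100 nM compound with or without 100 nM TO901317, 24 h) divided by RXRE activity at 100 nM. The SREBP:RXRE ratio for bexarotene is set to 1.0.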

Homo sapiens = species on record: Homo sapiens; experiment: Selectivity index, ratio of agonist activity at human RARalpha expressed in HEK293 cells assessed as increase in RARE-mediated transcription relative to bexarotene to agonist activity at human RXRalpha expressed in human HCT116 cells assessed as increase in RXRE-mediated transcription relative to bexarotene; type: cell-based
Procedure, shortened: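 HEK293 cells (60,000/well) transfected for 24 h with 250 ng pTK-DR5(X2)-Luc, 25 ng human RARα and 20 ng renilla. Treated 24 h at 100 nM; activity expressed as a percentage of all-trans-retinoic acid. This RARE activity is divided by 100 nM RXRE activity, with the bexarotene ratio set to 1.0.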

HuT78 = experiment: Growth inhibition of human HUT78 cells at 200 nM incubated for 72 hrs by MTS assay relative to bexarotene; type: functional; conditions: HuT78, 72 h, read-out: GI
Procedure, shortened: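 Hut78 cells in RPMI with 10% FBS at 37°C, 5% CO2. Plated 7,500 cells/well and immediately dosed at 200 nM for 72 h. MTS read at A490; percent inhibition with media control set to 0.0, compared with bexarotene set to 100%. Mean of three independent experiments.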

[3] = target: T1, Retinoic acid receptor RXR-alpha/oxysterols receptor LXR-alpha; experiment: Agonist activity at human RXRalpha/LXRalpha expressed in human HCT116 cells assessed as reduction in SREBP-mediated transcription activity at 100 nM incubated for 24 hrs by luciferase reporter gene assay relative to bexarotene; type: cell-based; design: scale not given: the % may be the effect or the level left; conditions: 0.1 µM; procedure, shortened: as §1
[4] = target: T2, Retinoic acid receptor RXR-alpha (Homo sapiens) (UniProt P19793); experiment: Agonist activity at human RXRalpha expressed in human HCT116 cells assessed as increase in RXRE-mediated transcription at 25 nM incubated for 24 hrs by RXRE luciferase reporter gene assay relative to bexarotene; type: cell-based
T2 sequence (whole entry): T1 sequence (P19793 whole entry)
Procedure, shortened: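 HCT-116 cells (80,000/well) co-transfected for 24 h with 250 ng RXRE-luciferase reporter (DR1 element from the rat cellular retinol binding protein II gene), 25 ng pSG5-human RXRα and 20 ng renilla. Dosed 24 h at 25, 100 or 1000 nM final; ethanol or DMSO vehicle 0.1%. Dual-luciferase read-out. Three independent assays in triplicate; bexarotene = 100%.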

[5] = target: T3, Retinoid X receptor (Homo sapiens) (UniProt P28702+P48443+P19793); experiment: Agonist activity at human RXR binding domain and activation domain expressed in human HCT116 cells assessed as rexinoid activity at 25 nM incubated for 24 hrs by luciferase reporter gene based mammalian two-hybrid assay relative to bexarotene; type: cell-based
Procedure, shortened: (§2)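 HCT-116 cells plated overnight (80,000/well, DMEM with 10% FBS), co-transfected for 24 h with human RXR binding-domain (bait) and activation-domain (prey) vectors, pFR-Luc Gal4 reporter and renilla control. Treated 24 h at 25, 100 or 1000 nM final; vehicle ethanol or DMSO 0.1%. Dual-luciferase read-out. Three independent assays in triplicate; bexarotene set to 100%.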

[6] = target: T3, Retinoid X receptor (Homo sapiens); experiment: Agonist activity at human RXR binding domain and activation domain expressed in human HCT116 cells assessed as rexinoid activity at 1000 nM incubated for 24 hrs by luciferase reporter gene based mammalian two-hybrid assay relative to bexarotene; type: cell-based; procedure, shortened: as §2

T3 sequence (P28702 whole entry, looked up, one chain of several, the tested form may be a part): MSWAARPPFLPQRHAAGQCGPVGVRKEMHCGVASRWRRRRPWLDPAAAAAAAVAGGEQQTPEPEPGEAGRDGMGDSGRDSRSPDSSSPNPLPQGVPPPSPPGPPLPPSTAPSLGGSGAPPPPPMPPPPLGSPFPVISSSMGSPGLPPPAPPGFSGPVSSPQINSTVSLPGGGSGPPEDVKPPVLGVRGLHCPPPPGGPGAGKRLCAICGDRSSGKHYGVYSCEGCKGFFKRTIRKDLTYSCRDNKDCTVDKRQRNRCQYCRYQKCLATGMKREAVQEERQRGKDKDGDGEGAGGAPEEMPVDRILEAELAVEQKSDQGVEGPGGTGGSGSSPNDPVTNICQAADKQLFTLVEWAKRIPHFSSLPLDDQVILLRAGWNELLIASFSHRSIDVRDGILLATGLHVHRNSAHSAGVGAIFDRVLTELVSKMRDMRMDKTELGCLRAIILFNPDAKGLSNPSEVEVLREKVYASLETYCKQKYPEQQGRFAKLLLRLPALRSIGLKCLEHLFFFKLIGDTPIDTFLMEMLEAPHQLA
T3 sequence (P48443 whole entry, looked up, one chain of several, the tested form may be a part): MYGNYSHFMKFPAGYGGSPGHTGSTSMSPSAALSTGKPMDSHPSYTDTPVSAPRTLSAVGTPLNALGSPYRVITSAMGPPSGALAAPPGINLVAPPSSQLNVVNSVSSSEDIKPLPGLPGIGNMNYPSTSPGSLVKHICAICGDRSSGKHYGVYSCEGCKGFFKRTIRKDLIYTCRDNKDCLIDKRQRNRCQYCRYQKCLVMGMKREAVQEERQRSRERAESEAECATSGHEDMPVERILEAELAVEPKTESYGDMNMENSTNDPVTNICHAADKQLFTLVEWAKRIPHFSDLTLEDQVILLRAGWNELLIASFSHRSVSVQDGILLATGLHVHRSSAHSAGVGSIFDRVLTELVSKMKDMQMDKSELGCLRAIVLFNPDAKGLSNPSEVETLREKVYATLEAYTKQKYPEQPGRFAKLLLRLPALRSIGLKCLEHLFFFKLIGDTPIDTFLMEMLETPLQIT

| Compound | Activity [1] | Ratio [2] | Ratio (Homo sapiens) | inhibition of growth at 0.2 µM (HuT78) | Activity [3] | Activity [4] | fold change (FC) [5] | Activity [6] | Activity [5] |
| --- | --- | --- | --- | --- | --- | --- | --- | --- | --- |
| CCN(c1ccc2c(c1)C(C)(C)CCC2(C)C)c1ccc(C(=O)O)cn1 | 13 to 17% | 0.49 - 0.51 | > 0.5 | > 85% | Active | 27 to 66% | 2 | 35 to 58% |  |
| CCN(c1ccc2c(c1)C(C)(C)CCC2(C)C)c1cnc(C(=O)O)cn1 | 33% | 0.48 - 0.65 | > 0.5 | 35 to 51% | 54 to 79% |  |  | 35 to 58% | 11.3% |
| CCN(c1ccc(C(=O)O)cc1)c1cc2c(cc1C)C(C)(C)CCC2(C)C |  | 0.48 - 0.65 | 0.35 to 0.37 | 35 to 51% | 54 to 79% | 27 to 66% |  | 51 to 56% | 140 to 150% |
| CCN(c1ccc(C(=O)O)c(F)c1)c1cc2c(cc1C)C(C)(C)CCC2(C)C |  | 0.48 - 0.65 | 0.35 to 0.37 | 55 to 80% | 54 to 79% | 27 to 66% |  | 51 to 56% | 140 to 150% |
| CCN(c1ncc(C(=O)O)cn1)c1cc2c(cc1C)C(C)(C)CCC2(C)C | 13 to 17% | 0.49 - 0.51 | 0.35 to 0.37 | 55 to 80% | Active | 27 to 66% | 2 | 35 to 58% |  |
